Assay outcomes deposited in PubChem BioAssay by Sanford-Burnham Center for Chemical Genomics.
SENP6 inh: blocks the human protease SENP6; Recombinant SENP6 catalytic domain, aminoluciferin luminescence; inhibition, % at 10 µM; hit rate 1.8% among 330,000; AID 2599;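 active = inhibition above about 50% at the single tested dose, limit read from the data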;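 note: plate controls were DMSO wells with enzyme for no effect and DMSO wells lacking enzyme for full effect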
SENP8 block-1: blocks the human protease SENP8 | Q96LD8 | purified SENP8, Z-RLRGG-aminoluciferin cleavage, luminescence | inhibition, % at 10 µM | hit rate 1.2% among 330,000; in the data active = inhibition above about 50%
Target sequence (Q96LD8 whole entry, looked up): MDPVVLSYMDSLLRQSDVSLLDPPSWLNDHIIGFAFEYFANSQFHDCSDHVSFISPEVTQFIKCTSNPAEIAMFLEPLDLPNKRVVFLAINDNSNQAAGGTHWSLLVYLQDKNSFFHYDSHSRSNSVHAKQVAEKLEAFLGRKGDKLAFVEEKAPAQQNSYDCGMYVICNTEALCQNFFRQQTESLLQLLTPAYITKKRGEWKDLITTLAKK
SENP8 block-2: SENP8 (human) protease inhibition; Q96LD8; recombinant SENP8, Nedd8 substrate fluorescence; inhibition, % at 20 µM; hit rate 0.64% among 360,000; AID 602440; in the data active = inhibition mostly above about 40%, no sharp cut-off; inactive = mostly below about 27%
UBC13 inh: inhibitors of human UBC13 polyubiquitin chain formation; P61088; TR-FRET; inhibition, % at 20 µM; hit rate 0.47% among 330,000; AID 485273; in the data active = inhibition above about 45%, passing the limit was not always enough
Target sequence (P61088 whole entry, looked up): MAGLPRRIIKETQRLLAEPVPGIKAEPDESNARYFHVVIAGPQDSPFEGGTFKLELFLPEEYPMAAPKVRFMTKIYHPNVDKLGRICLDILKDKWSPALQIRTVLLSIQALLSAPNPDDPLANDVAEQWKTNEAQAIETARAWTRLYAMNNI
SENP7 inh: blocks the human protease SENP7; hit rate 1.5% among 330,000; recombinant SENP7, Z-RLRGG-aminoluciferin luminescence, 40 min; inhibition, % at 5 µM; Q9BQF6; AID 434973;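 active = inhibition above about 50% at the single test dose, limit read from the data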;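 note: plate controls were DMSO with enzyme for no effect and no enzyme buffer wells for full effect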
Apaf1 inhib: blocks human Apaf-1 apoptosome activity; O14727; reconstituted apoptosome caspase-3 activity, DEVD-Rh110 fluorescence; inhibition, % at 20 µM; hit rate 0.71% among 330,000; AID 489030; active = inhibition of at least 40% at 20 µM;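 note: plate controls were DMSO wells for no effect and DEVD-CHO caspase inhibitor wells for full effect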
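Material: reconstituted apoptosome with Apaf-1, cytochrome c, caspase-9, procaspase-3, dATP; medium: pH 7.5 Hepes buffer with CHAPS, BSA, DTT; also added: cytochrome c and DEVD-Rh110 substrate; timing: 30 min plus 50 min, RT; signal: Rh110 fluorescence intensity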
SENP8 confirm: confirmation of human SENP8 protease inhibitors; shares compounds with SENP7 inh; Recombinant SENP8, Z-RLRGG-aminoluciferin luminescence, 60 min; inhibition, % at 12.5 µM; hit rate 40% among 6,200; AID 488912;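 active = mean inhibition across replicates above about 50%, limit read from the data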
SENP6 conf: confirmation of human SENP6 protease inhibitors. shares compounds with SENP7 inh. recombinant SENP6, Z-RLRGG-aminoluciferin luminescence. inhibition, % at 12.5 µM. hit rate 58% among 6,200. AID 488915
SENP7 conf: human SENP7 inhibition, confirmed; shares compounds with SENP7 inh; recombinant SENP7, Z-RLRGG-aminoluciferin luminescence, 40 min; inhibition, % at 12.5 µM; hit rate 69% among 6,200
Casp3 SENP sel: inhibits human caspase-3 in SENP selectivity test. purified caspase-3, Z-DEVD-aminoluciferin luminescence, 60 min. hit rate 60% among 6,200. AID 488918. shares compounds with SENP7 inh. inhibition, % at 12.5 µM;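 active = mean inhibition above about 50%, limit read from the data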;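 note: plate controls were enzyme with DMSO for no effect and wells without caspase-3 for full effect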
SENP luc ctr: interferes with luciferase luminescence in SENP counter-screen; shares compounds with SENP7 inh; Pre-incubated SENP8/Z-RLRGG-aminoluciferin, luciferase luminescence interference; inhibition, % at 12.5 µM; hit rate 39% among 6,200;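 active = mean inhibition above about 50% when retested at one dose, limit read from the data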;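 note: plate controls were DMSO wells with completed reaction for no effect and substrate without enzyme for full effect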
* marks the source's active call; other numbers are inactive results; nt = no result shown. Sampled rows, rich in hits. Any-hit rate of the full collection: about 3.1%.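 Rule for the calls, unless noted: active = mean inhibition above about 50% in the one-dose retest (limit read from the data); inactive = the rest.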

SMILES	SENP6 inh	SENP8 block-1	SENP8 block-2	UBC13 inh	SENP7 inh	Apaf1 inhib	SENP8 confirm	SENP6 conf	SENP7 conf	Casp3 SENP sel	SENP luc ctr
CCOc1ccc(CCN2C(=S)N([C@@H](Cc3ccc(O)cc3)CN3CCC[C@@H]3CN3C(=S)NC[C@@H]3Cc3ccccc3)C[C@@H]2Cc2ccc(O)cc2)cc1	nt	nt	21.6	nt	nt	nt	nt	nt	nt	nt	nt
CC(=O)Nc1cccc(-c2csc(Nc3ccccn3)n2)c1	83.9*	78.8*	4.2	1.8	92.0*	-11.1	88.1*	86.8*	98.3*	68.0*	87.6*
COC(=O)c1cc(/C=C/c2ccccc2)[nH]n1	52.3*	37.0	-4.2	-0.3	47.4	-5.7	49.1	45.9	81.9*	63.5*	15.7
CCOc1ccc(N2CC(C(=O)NCc3ccc(F)cc3)CC2=O)cc1 (stereo not drawn)	-14.7	1.5	8.9	2.5	8.8	-1.4	nt	nt	nt	nt	nt
Cn1cccc1-c1nc2ccc([N+](=O)[O-])cc2[nH]1	61.9*	46.0	-10.2	-5.8	57.5*	18.1	51.3*	51.7*	84.8*	61.6*	61.7*
Cc1nnc(NC(=O)c2ccc3ccccc3c2)s1	12.5	-0.7	-19.7	0.1	57.9*	-4.8	-4.8	-1.8	-1.1	12.5	-1.8
CC(=O)Nc1cc(-c2ccncc2)cn2c(-c3ccccc3)cnc12	nt	nt	-103.7	nt	nt	nt	nt	nt	nt	nt	nt
c1ccc(-c2cnc(-c3ccccn3)nn2)cc1	61.3*	41.0	16.0	-6.1	60.3*	7.5	45.4	44.2	82.0*	77.3*	53.8*
O=C(/C=C/c1ccccc1)c1ccc2c(c1)OCO2	82.4*	76.3*	11.6	0.8	93.3*	-10.8	20.0	50.6*	33.0	28.1	89.5*
COC(=O)[C@@]1(Sc2ccc(C)cc2)CC(=O)N(C(=O)c2ccccc2)[C@@H]1c1ccccc1	nt	nt	27.0	nt	nt	nt	nt	nt	nt	nt	nt
COCCN(C(=O)CSc1ccc2c(c1)OCCO2)c1c(N)n(CC(C)C)c(=O)[nH]c1=O	2.5	-5.3	13.4	-14.3	-3.4	-1.8	nt	nt	nt	nt	nt
O=C(O)c1cccc(-c2nc3ccccc3[nH]2)c1	93.9*	94.4*	-50.7	3.2	99.4*	-0.8	95.9*	96.8*	100.5*	89.1*	95.7*
CCOC(=O)c1csc(-c2sccc2Br)n1	94.5*	94.2*	23.2	-26.2	97.9*	-10.2	96.4*	97.6*	102.3*	96.8*	92.9*
